Active and inactive are the calls of the source. The calls are words filed in the database; no cut-off is given here.
Columns and labels:
Rattus norvegicus [1] = experiment: Lymphopenic activity in Wistar rat assessed as reduction in blood lymphocyte count at 10 mg/kg, po after 96 hrs; assay type: functional; parameters: scale not given: the % may be the effect or the level left
In short: (§1)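 Normotensive male Wistar rats given 1–10 mg/kg by gavage in 5% DMSO/7.5% succinylated gelatin. Blood taken before and 3, 6 and 24 h after dosing, with later times for some compounds. Lymphocytes counted by hematology analyzer. % LC change calculated per animal relative to the predose value (=100%). Mean ± SEM.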

Rattus norvegicus [2] = experiment: Lymphopenic activity in Wistar rat assessed as reduction in blood lymphocyte count at 10 mg/kg, po after 3 hrs; assay type: functional; parameters: scale not given: the % may be the effect or the level left; in short: as §1
Rattus norvegicus [3] = experiment: Lymphopenic activity in Wistar rat assessed as reduction in blood lymphocyte count at 10 mg/kg, po after 24 hrs; assay type: functional; in short: as §1
Rattus norvegicus [4] = experiment: Lymphopenic activity in Wistar rat assessed as reduction in blood lymphocyte count at 10 mg/kg, po after 6 hrs; assay type: functional; parameters: scale not given: the % may be the effect or the level left; in short: as §1
[5] = Cmax in Wistar rat at 10 mg/kg, po; assay type: ADME, organism-based; parameters: dose 10 mg/kg, route oral; conditions: in vivo
In short: (§2)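 Male Wistar rats (~250 g), 10 mg/kg by gavage as a DMSO solution added to 7.5% succinylated gelatin in water (5% DMSO final). Sublingual blood under light isoflurane predose and at 0.5, 1, 2, 3, 4, 6, 8, 24 h into EDTA. Plasma LC-MS-MS after methanol precipitation. Noncompartmental parameters. Bioavailability referenced to 1 mg/kg iv.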

[6] = AUC (0 to 24 hrs) in Wistar rat at 10 mg/kg, po; assay type: ADME, organism-based; parameters: time < 24 hr, dose 10 mg/kg, route oral; conditions: plasma
[7] = Plasma concentration in Wistar rat at 10 mg/kg, po after 24 hrs; assay type: ADME, organism-based; parameters: dose 10 mg/kg, route oral
[8] = Plasma concentration in Wistar rat at 10 mg/kg, po after 6 hrs; assay type: ADME, organism-based; parameters: dose 10 mg/kg, route oral
[9] = Volume of distribution at steady state in Wistar rat at 1 mg/kg, iv; assay type: ADME, organism-based; parameters: dose 1 mg/kg, route intravenous; conditions: in vivo, read-out: Vdss
In short: (§3)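 Male Wistar rats (~250 g), jugular vein and carotid artery catheters implanted 2 days before dosing under isoflurane with buprenorphine analgesia. 1 mg/kg given as a 5 min jugular infusion in aqueous mixed micellar vehicle (phospholipids, bile acids). Serial EDTA blood sampling up to 24 h. Plasma analysed by LC-MS-MS after methanol precipitation. Noncompartmental analysis.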

[10] = Intrinsic clearance in Wistar rat liver microsomes at 1 uM by LC-MS/MS analysis; assay type: ADME; conditions: read-out: CLH
In short: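 Pooled male Wistar rat liver microsomes at 0.5 mg/mL protein. Compound at 1 µM, 37 °C, DMSO ≤0.1%. Started with NADPH-regenerating system (NADP, glucose 6-phosphate, MgCl2, G6PDH, pH 7.4 phosphate). Quenched with ice-cold methanol at times up to 15 min, then LC-MS-MS.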

Rattus norvegicus [11] = experiment: Clearance in Wistar rat at 1 mg/kg, iv; assay type: ADME, organism-based; parameters: dose 1 mg/kg, route intravenous; conditions: in vivo; in short: as §3
[12] = molecular target: Sphingosine 1-phosphate receptor 3 (Homo sapiens, UniProt Q99500); experiment: Agonist activity at human recombinant S1P3 receptor expressed in CHO cells assessed as membrane-bound 35S-GTPgammaS incubated 30 mins prior to substrate addition measured after 1 hr by topcount scintillation counting analysis; assay type: functional, cell-based
[13] = molecular target: Sphingosine 1-phosphate receptor 1 (Homo sapiens, UniProt P21453); experiment: Agonist activity at human recombinant S1P1 receptor expressed in CHO cells assessed as membrane-bound 35S-GTPgammaS incubated 30 mins prior to substrate addition measured after 1 hr by topcount scintillation counting analysis; assay type: functional, cell-based
[14] = Plasma concentration in Wistar rat at 10 mg/kg, po after 3 hrs; assay type: ADME, organism-based; parameters: dose 10 mg/kg, route oral
[15] = Oral bioavailability in Wistar rat at 10 mg/kg; assay type: ADME, organism-based; conditions: in vivo; in short: as §2
[16] = Half life in Wistar rat at 1 mg/kg, iv; assay type: ADME, organism-based; parameters: dose 1 mg/kg, route intravenous; conditions: in vivo; in short: as §3
[17] = Tmax in Wistar rat at 10 mg/kg, po; assay type: ADME, organism-based; parameters: dose 10 mg/kg, route oral; conditions: in vivo; in short: as §2
[18] = Intrinsic clearance in Wistar rat hepatocytes assessed per 10^6 cells at 1 uM by LC-MS/MS analysis; assay type: ADME, cell-based, Hepatocyte; conditions: read-out: CLH
In short: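 Male rat hepatocytes from two-step collagenase perfusion (viability ≥85%), plated at 5.0 × 10^5 viable cells/mL on collagen and preincubated ~3 h at 37 °C, 5% CO2. Compound at 1 µM final. Duplicate wells sampled at 0–24 h with methanol/0.3% SDS. LC-MS-MS (MRM). CLint from initial first-order disappearance rates.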

Sequence of Sphingosine 1-phosphate receptor 1 (P21453 whole entry): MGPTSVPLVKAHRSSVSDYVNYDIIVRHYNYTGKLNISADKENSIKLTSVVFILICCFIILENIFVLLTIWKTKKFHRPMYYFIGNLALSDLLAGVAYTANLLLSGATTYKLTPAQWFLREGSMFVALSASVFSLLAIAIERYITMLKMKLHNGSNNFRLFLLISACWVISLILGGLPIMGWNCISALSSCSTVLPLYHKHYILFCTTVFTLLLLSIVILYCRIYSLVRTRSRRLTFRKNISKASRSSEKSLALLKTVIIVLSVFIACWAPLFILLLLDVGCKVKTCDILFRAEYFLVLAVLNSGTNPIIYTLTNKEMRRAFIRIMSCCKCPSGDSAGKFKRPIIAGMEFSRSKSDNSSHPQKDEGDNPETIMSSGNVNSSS
Sequence of Sphingosine 1-phosphate receptor 3 (Q99500 whole entry): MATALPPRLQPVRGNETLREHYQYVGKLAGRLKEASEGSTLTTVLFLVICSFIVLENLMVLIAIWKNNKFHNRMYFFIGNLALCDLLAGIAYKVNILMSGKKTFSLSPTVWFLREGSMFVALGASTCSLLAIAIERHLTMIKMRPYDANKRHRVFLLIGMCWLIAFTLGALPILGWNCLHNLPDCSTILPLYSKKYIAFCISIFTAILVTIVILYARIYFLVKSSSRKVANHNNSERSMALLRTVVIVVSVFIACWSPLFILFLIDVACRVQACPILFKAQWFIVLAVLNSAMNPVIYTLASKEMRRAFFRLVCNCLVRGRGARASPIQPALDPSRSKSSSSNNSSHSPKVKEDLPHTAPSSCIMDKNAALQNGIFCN

| Cmax [5] [ng/mL] | AUC(0-t) at 24 h [6] [ng·h/mL] | concentration at 24 h [7] [ng/mL] | concentration at 6 h [8] [ng/mL] | Vd [9] [L/kg] | microsomal CLint at 1 µM [10] [µL/min/mg] | clearance (Rattus norvegicus [11]) [mL/min/kg] | EC50 [12] [nM] | EC50 [13] [nM] | concentration at 3 h [14] [ng/mL] | bioavailability [15] [%] | half-life [16] [h] | Tmax [17] [h] | hepatocyte CLint at 1 µM [18] [µL/min/1e6 cells] | Compound | Activity (Rattus norvegicus [1]) [%] | Activity (Rattus norvegicus [2]) | % change in blood lymphocyte count from predose (Rattus norvegicus [3]) [%] | Activity (Rattus norvegicus [4]) |
| --- | --- | --- | --- | --- | --- | --- | --- | --- | --- | --- | --- | --- | --- | --- | --- | --- | --- | --- |
|  |  |  |  |  |  |  |  |  |  |  |  |  |  | Cc1cc(-c2noc(-c3sc(C)c4c3C[C@@H]3[C@H]4C3(C)C)n2)cc(C)c1OCC(O)CNC(=O)CO (mixture of isomers) | 30 | -66% | -73 | -69% |
| 141 | 276 | < 1.5 | 10 | 2.8 | > 1250 | 46 | 141 | 0.6 | 32 | 8 | 1.7 | 0.5 | 107 | CCc1cc(CCC(=O)c2sc(CC)c3c2CCC(C)(C)C3)cc(C)c1OCC(O)CNC(=O)CO (racemic) |  | Active |  | Active |
